The nature of experiment [1]: reducers of endogenous Her2 protein level, primary screen, SKBR3 breast tumor cells, AlphaScreen, ATP viability (AID 461;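 active = Her2 level under about 52% in both replicate screens, with viability over 70% of control, limit read from the data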;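 as to Her2 level: lower value means less Her2 protein in the cells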;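 as to viability: percent of carrier control wells set as 100% viability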). Conditions: 18-24 h, measured here: SKBR3 viability, ATP luminescence, at 10 µM.
In experiment [2] the target is Receptor tyrosine-protein kinase erbB-2 (Homo sapiens) (UniProt P04626). The experiment is described as above. To be noted: 18-24 h, at 10 µM, stronger effect = lower value.
Chain of Receptor tyrosine-protein kinase erbB-2 (Homo sapiens) (P04626 whole entry, looked up): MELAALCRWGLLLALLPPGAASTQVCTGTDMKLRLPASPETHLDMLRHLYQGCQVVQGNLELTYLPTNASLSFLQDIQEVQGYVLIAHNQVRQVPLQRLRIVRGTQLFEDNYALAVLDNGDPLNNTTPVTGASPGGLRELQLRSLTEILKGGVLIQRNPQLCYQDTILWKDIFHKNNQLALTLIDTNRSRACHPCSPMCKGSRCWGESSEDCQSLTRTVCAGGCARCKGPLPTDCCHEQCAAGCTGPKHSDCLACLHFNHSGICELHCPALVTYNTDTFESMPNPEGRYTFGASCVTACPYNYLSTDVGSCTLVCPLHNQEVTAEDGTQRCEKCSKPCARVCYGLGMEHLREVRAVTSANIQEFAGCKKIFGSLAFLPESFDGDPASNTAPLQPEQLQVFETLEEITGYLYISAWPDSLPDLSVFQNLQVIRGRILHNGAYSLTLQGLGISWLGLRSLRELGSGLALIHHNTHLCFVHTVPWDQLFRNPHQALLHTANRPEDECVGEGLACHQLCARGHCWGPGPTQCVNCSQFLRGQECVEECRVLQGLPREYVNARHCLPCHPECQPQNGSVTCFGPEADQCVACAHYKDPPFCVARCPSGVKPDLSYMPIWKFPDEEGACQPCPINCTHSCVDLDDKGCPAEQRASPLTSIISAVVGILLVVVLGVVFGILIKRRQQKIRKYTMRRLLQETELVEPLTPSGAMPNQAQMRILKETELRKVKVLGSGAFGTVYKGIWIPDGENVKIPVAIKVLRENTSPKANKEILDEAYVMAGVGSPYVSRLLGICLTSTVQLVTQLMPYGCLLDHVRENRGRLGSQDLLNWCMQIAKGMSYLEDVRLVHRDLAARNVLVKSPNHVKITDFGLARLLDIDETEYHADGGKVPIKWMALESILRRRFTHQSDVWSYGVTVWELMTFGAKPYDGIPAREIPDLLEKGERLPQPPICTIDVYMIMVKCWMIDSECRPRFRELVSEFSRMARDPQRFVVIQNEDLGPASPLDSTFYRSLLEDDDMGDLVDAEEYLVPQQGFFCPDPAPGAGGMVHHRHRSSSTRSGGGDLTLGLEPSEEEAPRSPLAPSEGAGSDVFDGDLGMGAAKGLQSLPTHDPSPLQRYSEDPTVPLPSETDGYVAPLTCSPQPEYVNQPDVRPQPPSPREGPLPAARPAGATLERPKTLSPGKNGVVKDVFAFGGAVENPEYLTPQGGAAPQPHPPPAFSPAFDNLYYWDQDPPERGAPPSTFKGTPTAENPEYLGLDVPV
Experiment [3] is described as follows: SK-BR-3 cell growth inhibitors, pilot screen, 24 h, human (AID 572;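 active = viability at or below 10% of carrier control in both of two separate runs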;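 also: compound exposure lasted between 18 and 24 h rather than exactly 24 h; 100% = carrier-treated control wells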). Conditions: SK-BR-3 viability, CellTiter-Glo luminescence, at 10 µM, stronger effect = lower value.
Experiment [4] in a line: HUVEC growth inhibition – cell-based, human, primary screen (AID 575;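 active = viability at or below 30% in both replicate assays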;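 also: 100% = median of untreated cell wells with 0.1% DMSO on each plate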). To be noted: HUVEC proliferation, CellTiter-Glo luminescence, 72 h; at 10 µM; stronger effect = lower value. In outline:
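Test system: primary human umbilical vein endothelial cells; medium: endothelial basal medium with 2% FBS plus growth supplements; dosing: 10 µM compound only; times: 72 h treatment at 37 °C; signal: CTG luminescence; read-out: % viability relative to median vehicle-well signal on each plate; control set: vehicle and MePR control wells; plate: 384-well, collagen-coated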
A general note: In ATP-based viability assays light output follows the ATP content of the culture.

Experiment [5] can be described thus: growth inhibitors of H69AR lung tumor, primary screen, human, duplicate replicates (AID 580).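 Also: 100% = mean luminescence of untreated wells and 0% = no signal.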 Conditions: H69AR lung tumor cells viability, ATP luminescence, 72 h; at 10 µM; stronger effect = lower value.
Experiment [6] is described as follows: reversal of MRP1-mediated doxorubicin resistance, pilot screen, H69AR cells, doxorubicin co-treatment (AID 601;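 active = viability loss from added drug above about 55%, and viability with drug at most 40%, in both replicates, limit read from the data, passing the limit was not always enough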). Conditions: CellTiter-Glo, 72 h, at 10 µM; for differential viability (reversal): stronger effect = higher value.
Experiment [7] in a line: 384-well plate pilot, post-Golgi transport modulator project, inhibition of yeast transport mutant growth (AID 636; in the data active = inhibition above about 31%). To be noted: absorbance 615 nm, about 18 h, stronger effect = higher value.
Experiment [8] can be described thus: growth suppression of yeast trafficking mutant, preliminary HTS, modulators of trafficking downstream of Golgi apparatus project, 1536-format plate, OD 615 nm (AID 637; in the data active = inhibition above about 30%). Conditions: yeast transport mutant growth, absorbance 615 nm, 18 h; stronger effect = higher value.
Setting [9] is: H69AR cells + 2 uM doxorubicin, measured here: viability with 2 uM doxorubicin, stronger effect = lower value.
[10] abbreviates: H69AR cells, compound alone cytotoxicity.

The source of these data is PubChem BioAssay.

Structures are written as SMILES. Calls of active or inactive are those of the source.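 The calls were made as follows, unless noted: active = viability at or under a set limit in both replicates, limit being median viability minus 3 SD (cut at about 48% in these data, passing the limit was not always enough); inconclusive = at or under the limit in just one replicate; inactive = at or above the limit in both replicates.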

With `CCN(CC)S(=O)(=O)N1CCC(C(=O)NCC2COc3ccccc3O2)CC1` (stereo not given), the viability in experiment [1] was 94%; in experiment [3] it was 94% (inactive); in experiment [4] it was 109% (inactive); in experiment [5] it was 97.3% (inactive); in experiment [6] (setting [9]), 107%; in experiment [6] (setting [10]) it was 97.3%. Moreover, the Her2 level in experiment [2] was 114% (inactive). Moreover, in experiment [6] (H69AR cells + 2 uM doxorubicin), the differential viability (reversal) was -9.32% (inactive). Further, the inhibition in experiment [7] was -0.79% (inactive); in experiment [8], 3.65% (inactive).
Consider `O=C(CSc1nnc(Cc2cccs2)n1Cc1ccco1)Nc1cccc(Cl)c1`, for which the viability was 82.5% in experiment [1]; 82.5% (inactive) in experiment [3]; 73.4% (inactive) in experiment [4]; 87% (inactive) in experiment [5]; 95.6% in experiment [6] (setting [9]); 87% in experiment [6] (setting [10]). For the same molecule, in experiment [2], the Her2 level is 64% (inactive). The differential viability (reversal) in experiment [6] (H69AR cells + 2 uM doxorubicin) is -8.62% (inactive). Besides, the inhibition in experiment [7] is -3.38% (inactive); in experiment [8], -7.5% (inactive).
Consider `CC(=O)c1ccc(OCC(O)CN2CC(C)OC(C)C2)cc1` (stereo not given), for which the viability in experiment [1] is 108%; in experiment [3], 108% (inactive); in experiment [4] it was 99.7% (inactive); in experiment [5] it was 105% (inactive); in experiment [6] (setting [9]), 91.3%; in experiment [6] (setting [10]), 105%. Also, the Her2 level in experiment [2] was 80.5% (inactive). Besides, the differential viability (reversal) in experiment [6] (H69AR cells + 2 uM doxorubicin) is 14% (inactive). Also, the inhibition in experiment [7] was -5.19% (inactive); in experiment [8], 4.13% (inactive).
Consider `CNS(=O)(=O)c1cccc(C(=O)OCC(=O)c2cc(C)n(-c3ccc4c(c3)OCO4)c2C)c1`, for which the viability in experiment [1] was 85.5%; in experiment [3], 85.5% (inactive); in experiment [4] it was 65.6% (inactive); in experiment [5], 88.4% (inactive); in experiment [6] (setting [9]), 85.6%; in experiment [6] (setting [10]) it was 88.4%. Further, the Her2 level in experiment [2] was 92% (inactive). The differential viability (reversal) in experiment [6] (H69AR cells + 2 uM doxorubicin) was 2.79% (inactive). Further, the results for the inhibition in experiment [7] and in experiment [8] were -4.42% (inactive) and 2% (inactive), respectively.
With `O=C1C(c2ccncc2)=C(O)c2ccccc21`, the viability in experiment [1] was 100%; in experiment [3] it was 100% (inactive); in experiment [4], 73.6% (inactive); in experiment [5], 82.2% (inactive); in experiment [6] (setting [9]) it was 85.9%; in experiment [6] (setting [10]), 82.2%. Moreover, the Her2 level in experiment [2] is 87% (inactive). Also, the differential viability (reversal) in experiment [6] (H69AR cells + 2 uM doxorubicin) was -3.63% (inactive). Also, the figures for the inhibition in experiment [7] and in experiment [8] were -1.05% (inactive) and 12.7% (inactive), respectively.
Consider `O=C(COc1ccccc1)NCCSCc1ccco1`, for which the viability in experiment [1] was 109%; in experiment [3] it was 109% (inactive); in experiment [4], 104% (inactive); in experiment [5], 89.3% (inactive); in experiment [6] (setting [9]) it was 79.4%; in experiment [6] (setting [10]), 89.3%. Also, in experiment [2], the Her2 level was 98.5% (inactive). Further, the differential viability (reversal) in experiment [6] (H69AR cells + 2 uM doxorubicin) was 9.83% (inactive). Moreover, the inhibition in experiment [7] was -6.49% (inactive); in experiment [8], -5.67% (inactive).
Turning to `Cc1ccc(-n2ncc3c(=O)[nH]c(SCC(=O)N4CCN(c5ccccc5)CC4)nc32)cc1`, the viability is 86% in experiment [1]; 86% (inactive) in experiment [3]; 92.2% (inactive) in experiment [4]; 76.3% (inactive) in experiment [5]; 71.5% in experiment [6] (setting [9]); 76.3% in experiment [6] (setting [10]). In addition, the Her2 level in experiment [2] is 77% (inactive). Further, the differential viability (reversal) in experiment [6] (H69AR cells + 2 uM doxorubicin) was 4.85% (inactive). In addition, the inhibition was -5.79% (inactive) in experiment [7] and -1.17% (inactive) in experiment [8].
Turning to `COc1ccc(C(=O)NCCCCCC(=O)O)cc1OC`, the viability is 125% in experiment [1]; 125% (inactive) in experiment [3]; 90.5% (inactive) in experiment [4]; 92.2% (inactive) in experiment [5]; 101% in experiment [6] (setting [9]); 92.2% in experiment [6] (setting [10]). Moreover, in experiment [2], the Her2 level is 99% (inactive). Further, the differential viability (reversal) in experiment [6] (H69AR cells + 2 uM doxorubicin) was -8.78% (inactive). The inhibition in experiment [7] was -7.24% (inactive); in experiment [8], -3.33% (inactive).
`Nc1ncnc(Nc2ccccc2C(F)(F)F)n1`: the viability is 93.5% in experiment [1]; 93.5% (inactive) in experiment [3]; 99.5% (inactive) in experiment [4]; 95.6% (inactive) in experiment [5]; 93.3% in experiment [6] (setting [9]); 95.6% in experiment [6] (setting [10]). For the same molecule, in experiment [2], the Her2 level was 110% (inactive). Besides, the differential viability (reversal) in experiment [6] (H69AR cells + 2 uM doxorubicin) was 2.26% (inactive). In addition, the inhibition is 5.19% (inactive) in experiment [7] and -11.2% (inactive) in experiment [8].
Turning to `O=C(NCCN1CCOCC1)c1ccc2c(c1)N(Cc1ccccc1)C(=O)CS2`, the viability was 89.5% in experiment [1]; 89.5% (inactive) in experiment [3]; 97.8% (inactive) in experiment [4]; 99.4% (inactive) in experiment [5]; 94.6% in experiment [6] (setting [9]); 99.4% in experiment [6] (setting [10]). Further, in experiment [2], the Her2 level was 111% (inactive). Besides, the differential viability (reversal) in experiment [6] (H69AR cells + 2 uM doxorubicin) was 4.81% (inactive). The inhibition is 0.67% (inactive) in experiment [7] and -0.32% (inactive) in experiment [8].
As to `CC(=O)c1cn(CC(=O)NCc2ccc3c(c2)OCO3)c2ccccc12`, the viability in experiment [1] is 102%; in experiment [3] it was 102% (inactive); in experiment [4], 98.4% (inactive); in experiment [5] it was 99% (inactive); in experiment [6] (setting [9]) it was 92.2%; in experiment [6] (setting [10]), 99%. In addition, the Her2 level in experiment [2] is 93% (inactive). Moreover, in experiment [6] (H69AR cells + 2 uM doxorubicin), the differential viability (reversal) was 6.8% (inactive). Moreover, the figures for the inhibition in experiment [7] and in experiment [8] were -9.32% (inactive) and 3.65% (inactive), respectively.
Regarding `Nc1nnc(SCC(=O)N2CCc3ccccc32)n1-c1ccccc1`, the viability in experiment [1] is 102%; in experiment [3] it was 102% (inactive); in experiment [4], 82% (inactive); in experiment [5] it was 101% (inactive); in experiment [6] (setting [9]), 94.5%; in experiment [6] (setting [10]), 101%. Further, in experiment [2], the Her2 level was 80% (inactive). For the same molecule, the differential viability (reversal) in experiment [6] (H69AR cells + 2 uM doxorubicin) is 6.62% (inactive). The inhibition in experiment [7] is -4.8% (inactive); in experiment [8], 0.32% (inactive).
As to `CCC(C)(C)NC(=O)C(c1ccco1)N(C(=O)Cn1nnc2ccccc21)c1ccc2c(c1)OCO2` (stereo not given), the viability is 92.5% in experiment [1]; 92.5% (inactive) in experiment [3]; 78.1% (inactive) in experiment [4]; 105% (inactive) in experiment [5]; 85.9% in experiment [6] (setting [9]); 105% in experiment [6] (setting [10]). The Her2 level in experiment [2] is 85% (inactive). Moreover, in experiment [6] (H69AR cells + 2 uM doxorubicin), the differential viability (reversal) was 18.9% (inactive). The inhibition in experiment [7] was -0.53% (inactive); in experiment [8], -1.13% (inactive).
As to `Cc1[nH]c(=O)[nH]c(=O)c1S(=O)(=O)N1CCN(c2cccc(Cl)c2)CC1`, the viability in experiment [1] is 88%; in experiment [3] it was 88% (inactive); in experiment [4], 82.6% (inactive); in experiment [5] it was 93.2% (inactive); in experiment [6] (setting [9]), 91.6%; in experiment [6] (setting [10]), 93.2%. For the same molecule, the Her2 level in experiment [2] is 112% (inactive). Further, the differential viability (reversal) in experiment [6] (H69AR cells + 2 uM doxorubicin) is 1.64% (inactive). Moreover, the inhibition was 3.95% (inactive) in experiment [7] and -9.35% (inactive) in experiment [8].
As for `CC(C)COc1ccc(C2NC(=O)NC2=O)cc1` (stereo not given), the viability in experiment [1] was 85.5%; in experiment [3] it was 85.5% (inactive); in experiment [4], 96.3% (inactive); in experiment [5], 103% (inactive); in experiment [6] (setting [9]), 103%; in experiment [6] (setting [10]), 103%. For the same molecule, the Her2 level in experiment [2] was 106% (inactive). Further, in experiment [6] (H69AR cells + 2 uM doxorubicin), the differential viability (reversal) is -0.53% (inactive). Further, the inhibition was -0.52% (inactive) in experiment [7] and -8.67% (inactive) in experiment [8].

As usually defined, the viability is a read-out of living cells in per cent, often relative to untreated cells. As a reminder, the inhibition is the drop in the measured response relative to a control, in per cent.
